The record followed here is ChEMBL document CHEMBL2093137, “WHO-TDR NTD Screening”.

Data set [1] relates to Leishmania infantum. Briefly: WHO-TDR: Leishmaniasis. It counts as functional, organism-based, Mus musculus. Conditions: Macrophage. In a few lines: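 Following previously published standard procedures, a whole-organism screen was run on Leishmania infantum MHOM/MA(BE)/67 amastigotes within murine peritoneal macrophages, with a reference drug as positive control. The 10,000 compounds tested formed a diverse Life Chemicals library filtered for drug-likeness and reactive groups. Potency against the parasite is reported as IC50.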

Data set [2] has as its system Onchocerca ochengi. Briefly: WHO-TDR: Onchocerciasis. Further details: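 at 12.5 µM on microfilariae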. The format is functional. In a few lines: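 Whole-organism screen of a 10,000-compound diverse library from Life Chemicals, filtered for drug-likeness and reactive groups, against microfilariae of Onchocerca ochengi or Onchocerca lienalis, used as animal-pathogen stand-ins for the human parasite. The assay followed previously published standard procedures, with reference drugs as positive controls. Activity is reported as percent inhibition and as IC50.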

For data set [3], the system named is Plasmodium falciparum K1. Briefly: WHO-TDR: Malaria. It counts as functional, organism-based, Homo sapiens. As to conditions: Erythrocyte. In a few lines:
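Following previously published standard procedures, with a reference drug serving as positive control, compounds were tested on the Plasmodium falciparum K1 strain inside human red blood cells. The 10,000-compound diverse set came from Life Chemicals after filtering for drug-likeness and reactive groups. Potency against the parasite appears as IC50.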

Data set [4] concerns Brugia malayi. Briefly: WHO-TDR: Lymphatic Filariasis. The format is functional. Also noted: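 tested at 10 µM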. In a few lines:
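Whole-organism screen of a 10,000-compound diverse library from Life Chemicals, filtered for drug-likeness and reactive groups, against Brugia malayi microfilariae. The assay followed previously published standard procedures, with reference drugs as positive controls. Activity is reported as percent inhibition and as IC50.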

The subject of data set [5] is Schistosoma mansoni. Briefly: WHO-TDR: Schistosomiasis. Further details: concentration or dose not given beside the values. It counts as functional. In a few lines: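 Whole-organism screen of a 10,000-compound diverse library from Life Chemicals, filtered for drug-likeness and reactive groups, against larval and/or adult worms of Schistosoma mansoni Puerto Rican strain. The assay followed previously published standard procedures, with a reference drug as positive control. Activity is reported as percent inhibition and as IC50.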

The test system of data set [6] is Trypanosoma brucei brucei. Briefly: WHO-TDR: Human African Trypanosomiasis (HAT). It counts as functional, organism-based. As to conditions: Squib-427. Summed up: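 Bloodstream forms of the Trypanosoma brucei Squib 427 strain were tested in a whole-organism screen with a diverse library from Life Chemicals of 10,000 compounds. Before screening, the library was filtered for drug-likeness and for reactive groups. The assay used previously published standard procedures and included reference drugs as positive controls. Potency against the parasite is expressed as IC50.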

The nature of data set [7]: WHO-TDR: Cytotoxicity. It counts as toxicity, cell-based. As to conditions: human, MRC5 cells.
Data set [8] concerns Trypanosoma cruzi. Briefly: WHO-TDR: Chagas disease. The format is functional, organism-based, Homo sapiens. Conditions: MRC5. Summed up: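 A diverse library of 10,000 compounds from Life Chemicals, filtered for drug-likeness and reactive groups, was screened against intracellular amastigotes of Trypanosoma cruzi Tulahuen CL2 beta-galactosidase strain. The parasites were grown in MRC-5SV2 human lung fibroblast host cells, and a reference drug served as positive control under previously published standard procedures. Antiparasitic potency is given as IC50.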

Structures are written as SMILES. Converted amounts (≈) assume the structure as drawn.

As to `O=C(CSC1=Nc2cccnc2Nc2ccccc21)Nc1ccc(OC(F)(F)F)cc1`, the IC50 – broadly, the concentration that inhibits the measured activity by half – in data set [1] was more than 13.3 µg/mL; in data set [3] it was 13.3 µg/mL (≈ 30 µM); in data set [6], more than 13.3 µg/mL; in data set [7], more than 13.3 µg/mL; in data set [8], more than 13.3 µg/mL. The figures for the “% Inhibition” value in data set [2], in data set [4] and in data set [5] were 100%, 0% and 0%, respectively.

For `O=S(=O)(CCCOc1ccc(F)cc1)NCc1ccccc1Cl`, the half-maximal inhibitory concentration (IC50) in data set [1] was more than 10.7 µg/mL; in data set [3], more than 10.7 µg/mL; in data set [6], more than 10.7 µg/mL; in data set [7], more than 10.7 µg/mL; in data set [8] it was 7.84 µg/mL (≈ 21.9 µM). For the same compound, the figures for the “% Inhibition” value in data set [2], in data set [4] and in data set [5] were 100%, 0% and 0%, respectively.

As to `Cc1ccc(C)c2sc(N(CCCn3ccnc3)C(=O)c3ccco3)nc12`, the IC50 in data set [1] was more than 12.5 µg/mL; in data set [3] it was 0.45 µg/mL (≈ 1.18 µM); in data set [6], 3.86 µg/mL (≈ 10.2 µM); in data set [7], 3.53 µg/mL (≈ 9.28 µM); in data set [8], 1.49 µg/mL (≈ 3.92 µM). The % Inhibition (commonly the change of the read-out against control, counted positive when it falls) in data set [2] turned out to be 100%; in data set [4] it was 0%; in data set [5] it was 0%.

In the case of `Cc1ccnc(Nc2ccc(NCCNC(=O)Nc3ccc(F)cc3)nn2)c1`, the IC50 in data set [1], in data set [3], in data set [6], in data set [7] and in data set [8] was more than 11.4 µg/mL each time. In addition, the results for the “% Inhibition” value in data set [2], in data set [4] and in data set [5] were 100%, 0% and 0%, respectively.

With `Cc1ccc(-c2cc(CC(=O)Nc3cccc(C)n3)no2)cc1`, the IC50 in data set [1], in data set [3], in data set [6], in data set [7] and in data set [8] was more than 9.22 µg/mL in each case. In addition, the “% Inhibition” value in data set [2] was found to be 100%; in data set [4], 0%; in data set [5] it was 0%.

With `CCc1ccc(C(=O)NCCNc2ccc(Nc3cccc(C)n3)nn2)cc1`, the IC50 was more than 11.3 µg/mL in data set [1]; 3.3 µg/mL (≈ 8.76 µM) in data set [3]; more than 11.3 µg/mL in data set [6]; 6.22 µg/mL (≈ 16.5 µM) in data set [7]; more than 11.3 µg/mL in data set [8]. The “% Inhibition” value in data set [2] came to 100%; in data set [4], 0%; in data set [5], 0%.

With `CCn1ccc(C(=O)Nc2nc(C(C)(C)C)cs2)n1`, the IC50 in data set [1], in data set [3], in data set [6], in data set [7] and in data set [8] was more than 8.35 µg/mL each time. The results for the “% Inhibition” value in data set [2], in data set [4] and in data set [5] were 100%, 0% and 16.7%, respectively.

`CCc1ccc2nc(N(CCCn3ccnc3)C(=O)/C=C/c3cccs3)sc2c1`: the IC50 worked out at 4.46 µg/mL (≈ 10.5 µM) in data set [1]; 0.163 µg/mL (≈ 0.386 µM) in data set [3]; 1 µg/mL (≈ 2.37 µM) in data set [6]; 3.5 µg/mL (≈ 8.28 µM) in data set [7]; 0.399 µg/mL (≈ 0.944 µM) in data set [8]. The “% Inhibition” value worked out at 100% in data set [2], 0% in data set [4] and 0% in data set [5].

For `COc1cccc(NC(=O)N2CCN(c3ccc(Nc4cc(C)ccn4)nn3)CC2)c1`, the half-maximal inhibitory concentration (IC50) in data set [1] is more than 12.6 µg/mL; in data set [3], 9.16 µg/mL (≈ 21.8 µM); in data set [6], 5.21 µg/mL (≈ 12.4 µM); in data set [7], more than 12.6 µg/mL; in data set [8] it was more than 12.6 µg/mL. The “% Inhibition” value in data set [2] came to 100%; in data set [4], 0%; in data set [5], 0%.

Consider `CCn1ccnc1N1CCN(CC(=O)NC2CCCCC2)CC1`, for which the IC50 in data set [1] is 0.381 µg/mL (≈ 1.19 µM); in data set [3] it was more than 11.8 µg/mL; in data set [6], more than 11.8 µg/mL; in data set [7], more than 11.8 µg/mL; in data set [8], more than 11.8 µg/mL. In addition, the “% Inhibition” value in data set [2], in data set [4] and in data set [5] was 0% in each case.

With `COc1ccc(-c2cccc(NC(=O)Nc3ccc(C)cc3)c2)nn1`, the IC50 was more than 10 µg/mL in data set [1]; more than 10 µg/mL in data set [3]; more than 10 µg/mL in data set [6]; more than 10 µg/mL in data set [7]; 7.36 µg/mL (≈ 22 µM) in data set [8]. Besides, the “% Inhibition” value in data set [2] came to 100%; in data set [4], 0%; in data set [5], 58.3%.

`O=C(c1ccc2c(c1)OCO2)C1C(=O)N(c2ccccc2)N=C1c1ccccc1` (configuration not stated): the IC50 in data set [1] was more than 11.5 µg/mL; in data set [3], more than 11.5 µg/mL; in data set [6], 3.32 µg/mL (≈ 8.63 µM); in data set [7], 6.6 µg/mL (≈ 17.2 µM); in data set [8], more than 11.5 µg/mL. The figures for the “% Inhibition” value in data set [2], in data set [4] and in data set [5] were 100%, 0% and 0%, respectively.

Take `CSc1cccc2sc(N3CCN(C(=O)c4ccccc4)CC3)nc12`: the IC50 in data set [1] is more than 11.1 µg/mL; in data set [3] it was more than 11.1 µg/mL; in data set [6] it was more than 11.1 µg/mL; in data set [7], more than 11.1 µg/mL; in data set [8], 4.19 µg/mL (≈ 11.3 µM). The “% Inhibition” value in data set [2] is 100%; in data set [4], 0%; in data set [5], 0%.

`O=C(Nc1ccccc1)N1CCN(c2ccc(Nc3ccccn3)nn2)CC1`: the IC50 in data set [1] is more than 11.3 µg/mL; in data set [3], more than 11.3 µg/mL; in data set [6], more than 11.3 µg/mL; in data set [7], 11.3 µg/mL (≈ 30 µM); in data set [8], more than 11.3 µg/mL. Moreover, the “% Inhibition” value in data set [2] worked out at 100%; in data set [4], 0%; in data set [5], 0%.

Consider `CC(=O)N1CCc2ccc(NC(=O)c3ccc(C(C)(C)C)cc3)cc21`, for which the IC50 was more than 10.1 µg/mL in data set [1]; more than 10.1 µg/mL in data set [3]; more than 10.1 µg/mL in data set [6]; more than 10.1 µg/mL in data set [7]; 0.3 µg/mL (≈ 0.892 µM) in data set [8]. Further, the “% Inhibition” value in data set [2] came out at 0%; in data set [4], 0%; in data set [5], 16.7%.

Consider `COc1ccccc1C(=O)N1CCN(c2nccn2-c2ccccc2F)CC1`, for which the IC50 in data set [1], in data set [3], in data set [6], in data set [7] and in data set [8] was more than 12.5 µg/mL each time. In addition, the “% Inhibition” value in data set [2] came to 100%; in data set [4], 0%; in data set [5] it was 25%.

Turning to `COc1cc(C(=O)Nc2ccc3c(c2)N(C(=O)c2ccco2)CC3)cc(OC)c1OC`, the IC50 in data set [1] is more than 12.7 µg/mL; in data set [3], 11.5 µg/mL (≈ 27.1 µM); in data set [6], more than 12.7 µg/mL; in data set [7] it was 2.08 µg/mL (≈ 4.91 µM); in data set [8], more than 12.7 µg/mL. Also, the figures for the “% Inhibition” value in data set [2], in data set [4] and in data set [5] were 100%, 0% and 16.7%, respectively.

Regarding `O=S(=O)(CCCOc1ccc2c(c1)OCO2)NCCc1c[nH]c2ccccc12`, the IC50 in data set [1] is more than 12.1 µg/mL; in data set [3], more than 12.1 µg/mL; in data set [6], more than 12.1 µg/mL; in data set [7], more than 12.1 µg/mL; in data set [8] it was 3.12 µg/mL (≈ 7.74 µM). Further, the “% Inhibition” value in data set [2] amounted to 100%; in data set [4], 0%; in data set [5] it was 0%.

Consider `Cc1cc(C(=O)Nc2nnc(-c3ccc(Br)s3)o2)nn1C`, for which the IC50 in data set [1] is more than 11 µg/mL; in data set [3], more than 11 µg/mL; in data set [6], more than 11 µg/mL; in data set [7], 3.2 µg/mL (≈ 8.68 µM); in data set [8], more than 11 µg/mL. For the same compound, the “% Inhibition” value was 100% in data set [2], 0% in data set [4] and 8.3% in data set [5].
